Experimental data as given in ChEMBL document CHEMBL3860044, “The Rational Design, Synthesis, and Antimicrobial Properties of Thiophene Derivatives That Inhibit Bacterial Histidine Kinases” (J Med Chem, 2016).

Key:
Format in all cases: functional
Staphylococcus aureus [1] = assay: Antibacterial activity against Staphylococcus aureus ATCC 29213 by broth microdilution method
Procedure, shortened: (§1)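 Clinical resistant isolates and quality control strains (S. aureus ATCC 29213, E. coli ATCC 25922) are tested by EUCAST broth microdilution with a 10⁶ bacteria/mL inoculum, in triplicate, with or without a fixed adjuvant concentration. For MBC, the MIC dilution and at least two more concentrated dilutions are plated and CFU/mL counted.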

Staphylococcus aureus [2] = assay: Antibacterial activity against penicillin G-resistant/penicillinase producing Staphylococcus aureus isolate C1P15 by broth microdilution method
Procedure, shortened: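 Broth microdilution per EUCAST on the clinical S. aureus isolate C1P15 (penicillinase producer, penicillin G resistant). Inoculum 10⁶ bacteria per mL. Run in triplicate. S. aureus ATCC 29213 served as the quality-control strain.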

Staphylococcus aureus [3] = assay: Bactericidal activity against Staphylococcus aureus ATCC 29213 by broth microdilution method; procedure, shortened: as §1
Staphylococcus aureus [4] = assay: Bactericidal activity against penicillin G-resistant/penicillinase producing Staphylococcus aureus isolate C1P15 by broth microdilution method
Procedure, shortened: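 MBC on clinical S. aureus isolate C1P15 (penicillinase, penicillin G resistant), following EUCAST broth microdilution at 10⁶ bacteria per mL, in triplicate. The MIC dilution and at least two more concentrated dilutions were plated and enumerated as CFU/mL. S. aureus ATCC 29213 served as quality control.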

Cc1onc(-c2ccccc2Cl)c1C(=O)N[C@@H]1C(=O)N2[C@@H]1SC(C)(C)[C@@H]2C(=O)O [CLOXACILLIN]
1 µg/mL: MIC (Staphylococcus aureus [1]) | MIC (Staphylococcus aureus [2]) | MBC (Staphylococcus aureus [3]) | MBC (Staphylococcus aureus [4])
